How the values were obtained:
Type in all cases: functional
Mus musculus [1] = assay: Antiinflammatory activity in Swiss mouse assessed as inhibition of carrageenan-induced hind paw oedema at 70 mg/kg, po after 4 hrs
Procedure, shortened: (§1)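 Swiss mice (20–30 g), six per group; oral dosing, test agents in distilled water, reference in 5% sodium bicarbonate, saline controls. Oedema induced by subplantar injection of 50 µL 1% carrageenan in saline into right hind paw. Paw size measured before and 4 h after carrageenan. % oedema inhibition calculated versus saline control group's % oedema formation. Mean ± SE; one-way ANOVA, Duncan's test.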

Mus musculus [2] = assay: Antinociceptive activity in Swiss mouse assessed as inhibition of acetic-acid induced writhing at 70 mg/kg, po after 30 mins by Koster test
Procedure, shortened: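 Koster writhing test in Swiss mice (20–30 g), six per group. Oral dosing, test agents in distilled water, reference in 5% sodium bicarbonate. After 60 min, 0.6% acetic acid given ip (0.2 mL/mouse). Writhes counted over 30 min. % change versus saline control group. Mean ± SE; one-way ANOVA, Duncan's test.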

Mus musculus [3] = assay: Effect on thermal pain in Swiss mouse at 70 mg/kg, po after 1 hr by hot plate test
Procedure, shortened: (§2)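 Hot-plate at 52 °C, 60 s cut-off, Swiss mice, six per group. Latency to paw licking or jumping recorded before and 1 h after oral dosing (test agents in distilled water, reference in 5% sodium bicarbonate). % change from basal latency. Mean ± SE; one-way ANOVA, Duncan's test.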

Mus musculus [4] = assay: Antiinflammatory activity in Swiss mouse assessed as inhibition of carrageenan-induced hind paw oedema at 70 mg/kg, po after 4 hrs relative to indomethacin
Procedure, shortened: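 Carrageenan paw oedema in Swiss mice, six per group, 70 mg/kg orally in distilled water; 50 µL 1% carrageenan subplantar, paw measured at 0 and 4 h. Potency expressed as ratio of the compound's percentage change to that of the indomethacin group (35 mg/kg in 5% sodium bicarbonate).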

Mus musculus [5] = assay: Antinociceptive activity in Swiss mouse assessed as inhibition of acetic-acid induced writhing at 70 mg/kg, po after 30 mins by Koster test relative to indomethacin
Procedure, shortened: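 Acetic acid writhing in Swiss mice, six per group: 70 mg/kg orally in distilled water, 0.6% acetic acid ip 60 min later, writhes counted over 30 min. Potency is the ratio of % change to that of the indomethacin group (35 mg/kg).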

Mus musculus [6] = assay: Effect on thermal pain in Swiss mouse at 70 mg/kg, po after 1 hr by hot plate test relative to indomethacin; design: unit not given here
Procedure, shortened: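 Hot-plate at 52 °C (60 s cut-off), Swiss mice, six per group. Latency to licking or jumping measured before and 1 h after 70 mg/kg orally. Potency is the ratio of % change from basal to that of the indomethacin group (35 mg/kg).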

Mus musculus [7] = assay: Antiinflammatory activity in Swiss mouse assessed as inhibition of carrageenan-induced hind paw oedema at 35 mg/kg, po after 4 hrs; procedure, shortened: as §1
Mus musculus [8] = assay: Antinociceptive activity in Swiss mouse assessed as inhibition of acetic-acid induced writhing at 35 mg/kg, […] by Koster test; design: scale not given: the % may be the effect or the level left; conditions: route oral
Mus musculus [9] = assay: Effect on thermal pain in Swiss mouse at 35 mg/kg, po after 1 hr by hot plate test; procedure, shortened: as §2

Row | SMILES | inhibition in vivo at 70 mg/kg (Mus musculus [1]) | percent change in writhing count versus control (Mus musculus [2]) | Activity (Mus musculus [3]) | Activity (Mus musculus [4]) | Activity (Mus musculus [5]) | Activity (Mus musculus [6]) | inhibition in vivo at 35 mg/kg (Mus musculus [7]) | Activity (Mus musculus [8]) | Activity (Mus musculus [9])
1 | CCOC(=O)C1=NN(c2ccccc2)/C(=C(\C#N)C(=O)c2c[nH]c3ccccc23)S1 | -5.5% | -61.7% | 9.6% | 0.2 ratio (fold of indomethacin) | 0.76 ratio to indomethacin | 0.4 |  |  | 
2 | CC(=O)C1=NN(c2ccccc2)/C(=C(\C#N)C(=O)c2c[nH]c3ccccc23)S1 | -21.9% | -71.6% | 2.4% | 0.6 ratio (fold of indomethacin) | 0.88 ratio to indomethacin | 0.1 |  |  | 
3 | COc1ccc2c(c1)c(CC(=O)O)c(C)n2C(=O)c1ccc(Cl)cc1 [INDOMETHACIN] |  |  |  |  |  |  | -29.9% | -80.7% | 22.6%
4 | CC(=O)C1=NN(c2ccc(C)cc2)/C(=C(\C#N)C(=O)c2c[nH]c3ccccc23)S1 | -32.7% | -57.8% | 21% | 1.1 ratio (fold of indomethacin) | 0.7 ratio to indomethacin | 0.9 |  |  | 
5 | CC(=O)C1=NN(c2ccc(Cl)cc2)/C(=C(\C#N)C(=O)c2c[nH]c3ccccc23)S1 | -15% | -45.7% | 69.6% | 0.5 ratio (fold of indomethacin) | 0.57 ratio to indomethacin | 3.1 |  |  | 
6 | CCOC(=O)C1=NN(c2ccc(C)cc2)/C(=C(\C#N)C(=O)c2c[nH]c3ccccc23)S1 | -11.5% | -77.5% | 11.4% | 0.4 ratio (fold of indomethacin) | 0.96 ratio to indomethacin | 0.5 |  |  | 
7 | CC(=O)c1sc(Nc2ccccc2)c(C#N)c1-c1c[nH]c2ccccc12 | -44.4% | -68.6% | 11.2% | 1.5 ratio (fold of indomethacin) | 0.85 ratio to indomethacin | 0.5 |  |  | 
8 | N#C/C(=N\Nc1cc(-c2ccccc2)n[nH]1)C(=O)c1c[nH]c2ccccc12 | -13.1% | -62.5% | 28.3% | 0.4 ratio (fold of indomethacin) | 0.77 ratio to indomethacin | 1.3 |  |  | 
9 | CCOC(=O)C1=NN(c2ccc(Cl)cc2)/C(=C(\C#N)C(=O)c2c[nH]c3ccccc23)S1 | -19.1% | -76% | 9.9% | 0.6 ratio (fold of indomethacin) | 0.9 ratio to indomethacin | 0.4 |  |  | 
10 | N#C/C(C(=O)c1c[nH]c2ccccc12)=C1/SCC(=O)N1c1ccccc1 | -7.7% | -60.9% | 76.5% | 0.3 ratio (fold of indomethacin) | 0.75 ratio to indomethacin | 3.4 |  |  | 
11 | N#C/C(C(=O)c1c[nH]c2ccccc12)=C(\S)Nc1ccccc1 | -28% | -64.1% | 24.2% | 0.9 ratio (fold of indomethacin) | 0.79 ratio to indomethacin | 1.1 |  |  | 
12 | N#C/C(=N\Nc1nc2ccccc2[nH]1)C(=O)c1c[nH]c2ccccc12 | -25.5% | -63.2% | 8.6% | 0.9 ratio (fold of indomethacin) | 0.78 ratio to indomethacin | 0.4 |  |  | 
13 | N#C/C(C(=O)c1c[nH]c2ccccc12)=C1/SC(c2ccccc2)=NN1c1ccccc1 | -31% | -35.3% | 27.3% | 0.9 ratio (fold of indomethacin) | 0.4 ratio to indomethacin | 1.2 |  |  | 

Source: ChEMBL document CHEMBL1147939, “Synthesis and biological evaluation of new 3-substituted indole derivatives as potential anti-inflammatory and analgesic agents” (2007)
